Laboratory results: ChEMBL document CHEMBL3112393, “Structure-based design, synthesis and biological evaluation of diphenylmethylamine derivatives as novel Akt1 inhibitors” (Eur J Med Chem, 2014)
Values belong to the compound of their own block, whether it stands above or below them. Active and inactive are the calls of the source. The calls are words filed in the database; no cut-off is given here.

Experiments:
[1] = target: T1, RAC-alpha serine/threonine-protein kinase (Homo sapiens, UniProt P31749); assay: Inhibition of Akt1 (unknown origin) using ATP/eNOS as substrate at 10 uM preincubated for 5 mins followed by substrate addition measured after 30 mins by fluorescence polarization assay
T1 sequence (P31749 whole entry): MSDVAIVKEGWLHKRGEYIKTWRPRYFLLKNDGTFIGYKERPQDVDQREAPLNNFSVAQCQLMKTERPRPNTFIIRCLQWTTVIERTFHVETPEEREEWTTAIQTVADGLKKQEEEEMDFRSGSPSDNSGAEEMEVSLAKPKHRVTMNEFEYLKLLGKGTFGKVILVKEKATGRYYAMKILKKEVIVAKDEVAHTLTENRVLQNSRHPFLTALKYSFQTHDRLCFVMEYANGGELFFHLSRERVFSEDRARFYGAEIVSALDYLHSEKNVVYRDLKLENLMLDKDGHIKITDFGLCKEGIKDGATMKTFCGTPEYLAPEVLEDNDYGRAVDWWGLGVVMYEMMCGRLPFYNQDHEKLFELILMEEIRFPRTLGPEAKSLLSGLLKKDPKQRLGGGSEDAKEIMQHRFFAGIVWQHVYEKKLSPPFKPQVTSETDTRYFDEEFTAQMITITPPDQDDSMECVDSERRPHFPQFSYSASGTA
Outline: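 Competitive fluorescence polarization kinase assay. 4 ng Akt1 in 2.5× kinase buffer (62.5 mM Tris-HCl pH 7.5, 25 mM MgCl₂, 12.5 mM β-glycerophosphate, 0.25 mM Na₃VO₄, 5 mM DTT) preincubated with DMSO vehicle or compound for 5 min at room temperature. ATP/eNOS substrate cocktail then added. Reaction stopped with 50 mM EDTA (pH 8.0), activity read per kit instructions. Single-point inhibition measured at 10.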

OVCAR-8 [2] = assay: Antiproliferative activity against human OVCAR8 cells after 72 hrs by MTT assay; assay type: functional, cell-based; conditions: OVCAR-8, 72 h
Outline: (§1)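 MTT assay: cells seeded at 4000 per well, attached overnight, exposed to compound over 1.0–100.0 range for 72 h. MTT then added, 4 h more at 37 °C. Formazan dissolved in DMSO, absorbance at 570 nm. Triplicate wells in three independent experiments. IC50 from dose-effect analysis.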

HL-60 = assay: Antiproliferative activity against human HL60 cells after 72 hrs by MTT assay; assay type: functional, cell-based; conditions: HL-60, 72 h; outline: as §1
[3] = target: T1, RAC-alpha serine/threonine-protein kinase; assay: Inhibition of Akt1 (unknown origin) using ATP/eNOS as substrate preincubated for 5 mins followed by substrate addition measured after 30 mins by fluorescence polarization assay
HCT-116 = assay: Antiproliferative activity against human HCT116 cells after 72 hrs by MTT assay; assay type: functional, cell-based; conditions: HCT-116, 72 h; outline: as §1
[4] = target: T1, RAC-alpha serine/threonine-protein kinase; assay: Inhibition of Akt1 in human OVCAR8 cells assessed as effect on total GSK3beta level at 1 uM by Western blotting analysis; assay type: cell-based; conditions: OVCAR-8
Outline: (§2)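 OVCAR-8 cells treated, washed with ice-cold PBS, lysed in buffer with NaF, β-glycerophosphate and PMSF. Lysate cleared at 13,000 rpm for 30 min at 4 °C, protein measured by Bradford. 40–80 of lysate protein run on SDS-PAGE and transferred to nitrocellulose. Blots probed with primary antibodies, then HRP secondaries, detected by ECL.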

Homo sapiens = organism: Homo sapiens; assay: Inhibition of Drak (unknown origin) at 0.8 ug/ml
[5] = target: T2, Aurora kinase A (Homo sapiens) (UniProt O14965); assay: Inhibition of Aurora A (unknown origin) at 0.8 ug/ml
T2 sequence (whole entry): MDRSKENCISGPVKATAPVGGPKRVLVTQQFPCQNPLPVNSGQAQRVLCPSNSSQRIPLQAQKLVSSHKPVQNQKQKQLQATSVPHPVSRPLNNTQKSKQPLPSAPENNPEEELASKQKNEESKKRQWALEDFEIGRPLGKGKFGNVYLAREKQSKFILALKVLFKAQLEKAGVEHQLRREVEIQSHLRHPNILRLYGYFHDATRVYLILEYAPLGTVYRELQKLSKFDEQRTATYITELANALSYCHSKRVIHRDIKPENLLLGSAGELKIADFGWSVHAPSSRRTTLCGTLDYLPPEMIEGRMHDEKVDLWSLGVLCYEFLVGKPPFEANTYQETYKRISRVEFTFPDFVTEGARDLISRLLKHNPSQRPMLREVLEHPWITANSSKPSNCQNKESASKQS

[6] = target: Glycogen synthase kinase-3 beta (Homo sapiens) (UniProt P49841); assay: Inhibition of GSK3beta (unknown origin) at 0.8 ug/ml
Chain of Glycogen synthase kinase-3 beta (Homo sapiens) (P49841 whole entry, looked up): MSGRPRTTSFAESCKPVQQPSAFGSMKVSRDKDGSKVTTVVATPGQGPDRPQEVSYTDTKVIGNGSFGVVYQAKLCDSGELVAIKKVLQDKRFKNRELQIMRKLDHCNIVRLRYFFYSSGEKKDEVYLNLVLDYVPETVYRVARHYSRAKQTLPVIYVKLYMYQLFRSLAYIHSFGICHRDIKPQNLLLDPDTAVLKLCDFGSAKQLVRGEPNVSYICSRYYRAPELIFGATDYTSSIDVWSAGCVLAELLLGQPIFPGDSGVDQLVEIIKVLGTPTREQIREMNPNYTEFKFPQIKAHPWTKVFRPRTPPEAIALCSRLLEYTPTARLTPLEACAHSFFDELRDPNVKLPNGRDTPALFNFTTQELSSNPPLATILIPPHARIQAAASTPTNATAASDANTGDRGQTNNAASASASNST

[7] = target: T1, RAC-alpha serine/threonine-protein kinase; assay: Inhibition of Akt1-mediated phosphorylation at Ser473 in human OVCAR8 cells at 1 uM by Western blotting analysis; assay type: cell-based; conditions: OVCAR-8; outline: as §2
[8] = target: T3, Inhibitor of nuclear factor kappa-B kinase subunit beta (Homo sapiens) (UniProt O14920); assay: Inhibition of IKKbeta (unknown origin) at 0.8 ug/ml
T3 sequence (whole entry): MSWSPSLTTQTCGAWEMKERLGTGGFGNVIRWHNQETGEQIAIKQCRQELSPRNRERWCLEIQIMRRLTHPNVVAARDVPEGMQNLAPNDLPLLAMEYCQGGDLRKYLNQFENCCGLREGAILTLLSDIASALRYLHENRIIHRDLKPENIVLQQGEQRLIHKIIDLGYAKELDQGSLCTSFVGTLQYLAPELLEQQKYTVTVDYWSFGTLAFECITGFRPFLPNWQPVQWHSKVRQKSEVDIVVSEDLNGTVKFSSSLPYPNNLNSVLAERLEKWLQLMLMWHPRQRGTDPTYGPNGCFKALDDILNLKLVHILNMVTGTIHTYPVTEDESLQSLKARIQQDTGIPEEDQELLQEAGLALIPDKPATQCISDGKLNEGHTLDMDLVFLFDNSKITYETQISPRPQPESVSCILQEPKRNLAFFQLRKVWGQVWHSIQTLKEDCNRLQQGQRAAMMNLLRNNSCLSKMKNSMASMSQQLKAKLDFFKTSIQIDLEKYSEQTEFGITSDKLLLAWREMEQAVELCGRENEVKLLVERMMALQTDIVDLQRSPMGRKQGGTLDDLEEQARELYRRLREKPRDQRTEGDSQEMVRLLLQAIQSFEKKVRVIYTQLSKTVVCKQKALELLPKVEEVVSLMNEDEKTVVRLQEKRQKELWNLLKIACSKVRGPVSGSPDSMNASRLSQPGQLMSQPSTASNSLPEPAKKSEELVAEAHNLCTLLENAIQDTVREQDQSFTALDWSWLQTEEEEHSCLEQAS

[9] = target: Tyrosine-protein kinase JAK2 (Homo sapiens) (UniProt O60674); assay: Inhibition of JAK2 (unknown origin) at 0.8 ug/ml
Chain of Tyrosine-protein kinase JAK2 (Homo sapiens) (O60674 whole entry): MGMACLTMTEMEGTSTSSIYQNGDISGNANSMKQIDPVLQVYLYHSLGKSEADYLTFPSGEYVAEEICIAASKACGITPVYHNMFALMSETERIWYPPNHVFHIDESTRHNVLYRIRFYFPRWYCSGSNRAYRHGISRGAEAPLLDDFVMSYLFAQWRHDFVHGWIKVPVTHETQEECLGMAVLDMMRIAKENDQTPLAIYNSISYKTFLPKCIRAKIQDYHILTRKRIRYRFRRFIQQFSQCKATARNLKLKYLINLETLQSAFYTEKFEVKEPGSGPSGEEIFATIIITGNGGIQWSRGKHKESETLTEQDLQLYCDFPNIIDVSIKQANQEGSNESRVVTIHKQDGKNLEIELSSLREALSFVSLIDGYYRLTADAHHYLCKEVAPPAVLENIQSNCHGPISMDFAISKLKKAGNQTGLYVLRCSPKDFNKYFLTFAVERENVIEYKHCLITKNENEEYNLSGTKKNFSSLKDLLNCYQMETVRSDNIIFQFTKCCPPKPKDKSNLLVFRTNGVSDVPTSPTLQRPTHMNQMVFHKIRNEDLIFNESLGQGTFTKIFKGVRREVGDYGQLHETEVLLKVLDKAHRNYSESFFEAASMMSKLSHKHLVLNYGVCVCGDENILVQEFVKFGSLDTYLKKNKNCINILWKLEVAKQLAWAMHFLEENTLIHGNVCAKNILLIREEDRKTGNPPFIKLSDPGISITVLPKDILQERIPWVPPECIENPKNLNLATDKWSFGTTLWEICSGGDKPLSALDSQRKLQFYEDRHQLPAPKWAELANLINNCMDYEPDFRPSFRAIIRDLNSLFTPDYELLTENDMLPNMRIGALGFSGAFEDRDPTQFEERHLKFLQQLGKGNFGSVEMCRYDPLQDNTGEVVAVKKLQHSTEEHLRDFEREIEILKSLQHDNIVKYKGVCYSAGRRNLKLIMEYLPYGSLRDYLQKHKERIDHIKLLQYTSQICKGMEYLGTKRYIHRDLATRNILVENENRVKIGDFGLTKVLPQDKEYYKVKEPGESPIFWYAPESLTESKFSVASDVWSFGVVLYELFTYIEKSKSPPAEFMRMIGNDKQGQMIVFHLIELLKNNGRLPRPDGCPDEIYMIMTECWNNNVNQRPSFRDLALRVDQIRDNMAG

[10] = target: T1, RAC-alpha serine/threonine-protein kinase; assay: Inhibition of Akt1 in human OVCAR8 cells assessed as GSK3beta phosphorylation at 1 uM by Western blotting analysis; assay type: cell-based; conditions: OVCAR-8; outline: as §2
[11] = target: Tyrosine-protein kinase SYK (Homo sapiens) (UniProt P43405); assay: Inhibition of SYK (unknown origin) at 0.8 ug/ml
[12] = target: T4, Serine/threonine-protein kinase B-raf (Homo sapiens, UniProt P15056); assay: Inhibition of BRAF1 (unknown origin)
T4 sequence (P15056 whole entry): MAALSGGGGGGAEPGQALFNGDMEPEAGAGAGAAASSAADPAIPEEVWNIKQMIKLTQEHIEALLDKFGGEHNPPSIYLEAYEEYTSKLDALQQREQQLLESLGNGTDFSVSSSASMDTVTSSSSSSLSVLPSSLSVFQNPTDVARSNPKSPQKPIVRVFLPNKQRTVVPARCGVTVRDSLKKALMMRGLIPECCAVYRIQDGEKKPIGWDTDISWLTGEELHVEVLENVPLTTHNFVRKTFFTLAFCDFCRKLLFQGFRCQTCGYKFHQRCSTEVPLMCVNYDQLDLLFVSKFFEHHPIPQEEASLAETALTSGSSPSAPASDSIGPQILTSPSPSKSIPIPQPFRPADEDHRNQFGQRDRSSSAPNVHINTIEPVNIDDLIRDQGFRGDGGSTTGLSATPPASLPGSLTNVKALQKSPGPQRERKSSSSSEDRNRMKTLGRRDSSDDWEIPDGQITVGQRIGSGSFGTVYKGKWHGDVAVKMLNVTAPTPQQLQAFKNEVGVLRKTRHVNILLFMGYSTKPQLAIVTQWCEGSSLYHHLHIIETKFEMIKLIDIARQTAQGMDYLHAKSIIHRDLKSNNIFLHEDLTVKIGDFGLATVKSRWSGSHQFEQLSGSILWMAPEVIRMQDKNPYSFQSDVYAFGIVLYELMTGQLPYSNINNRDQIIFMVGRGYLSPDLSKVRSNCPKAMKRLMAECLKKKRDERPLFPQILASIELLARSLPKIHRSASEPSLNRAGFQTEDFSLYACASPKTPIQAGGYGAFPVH

OVCAR-8 [13] = assay: Induction of apoptosis in human OVCAR8 cells assessed as accumulation at sub-G1 phase at 20 uM after 48 hrs by annexin V-FITC/propidium iodide staining-based FACS flow cytometric analysis (reference value: 1.2%); assay type: functional
Outline: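 OVCAR-8 cells (5 × 10⁴ cells/ml, 5 ml) grown in 25 cm² flasks, treated with vehicle or compound for 48 h. Cells harvested, washed twice with ice-cold PBS, stained with annexin V-FITC/propidium iodide, analysed by flow cytometry.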

[14] = Inhibition of Drak (unknown origin); set-up: species or system Homo sapiens
[15] = target: T4, Serine/threonine-protein kinase B-raf

SMILES: CC(C)NC(c1ccc(Cl)cc1)c1ccc(-c2ccncc2)cc1 (stereo unspecified)
IC50 (OVCAR-8 [2]): 22.8 µM
IC50 (HL-60): 13.9 µM
IC50 [3]: 0.22 µM
IC50 (HCT-116): 17.3 µM

SMILES: NCCNC(c1ccc(Cl)cc1)c1ccc(-c2cn[nH]c2)cc1 (stereo unspecified)
IC50 (OVCAR-8 [2]): 11.1 µM
IC50 [3]: 0.82 µM
IC50 (HCT-116): 10.7 µM

SMILES: Clc1ccc(C(NCc2ccccc2)c2ccc(-c3ncnc4[nH]cnc34)cc2)cc1 (stereo unspecified)
IC50 (OVCAR-8 [2]): 12.5 µM
IC50 (HL-60): 12.1 µM
IC50 [3]: 0.74 µM
IC50 (HCT-116): 16.2 µM

SMILES: CC(C)CNC(c1ccc(Cl)cc1)c1ccc(-c2ccncc2)cc1 (stereo unspecified)
IC50 (OVCAR-8 [2]): 16.3 µM
IC50 (HL-60): 3.3 µM
IC50 [3]: 1.43 µM
IC50 (HCT-116): 15.5 µM

SMILES: Clc1ccc(C(Nc2ccccc2)c2ccc(-c3cn[nH]c3)cc2)cc1 (stereo unspecified)
inhibition [1]: 29%

SMILES: CN[C@@H]1C[C@H]2O[C@@](C)([C@@H]1OC)n1c3ccccc3c3c4c(c5c6ccccc6n2c5c31)C(=O)NC4 [STAUROSPORINE]
IC50 [14]: 0.026 µM
IC50 [15]: 0.015 µM

SMILES: Clc1ccc(C(NC2CC2)c2ccc(-c3cn[nH]c3)cc2)cc1 (stereo unspecified)
IC50 (OVCAR-8 [2]): 7.9 µM
IC50 (HL-60): 7.8 µM
IC50 [3]: 0.48 µM
IC50 (HCT-116): 15.6 µM

SMILES: Clc1ccc(C(NCc2ccccc2)c2ccc(-c3ccncc3)cc2)cc1 (stereo unspecified)
IC50 (OVCAR-8 [2]): 18.5 µM
IC50 (HL-60): 12.5 µM
IC50 [3]: 1.25 µM
IC50 (HCT-116): 16.3 µM

SMILES: Clc1ccc(C(NC2CCCCC2)c2ccc(-c3cn[nH]c3)cc2)cc1 (stereo unspecified)
IC50 (OVCAR-8 [2]): 5.5 µM
IC50 (HL-60): 2.1 µM
IC50 [3]: 1.1 µM
IC50 (HCT-116): 26.8 µM

SMILES: CC(C)(C)NC(c1ccc(Cl)cc1)c1ccc(-c2cccnc2)cc1 (stereo unspecified)
inhibition [1]: 19%

Now from value to compound, other results behind:

inhibition [1]: 26%
SMILES: Clc1ccc(C(Nc2ccccc2)c2ccc(-c3ccncc3)cc2)cc1 (stereo unspecified)

IC50 (OVCAR-8 [2]): 17 µM
IC50 (HL-60): 13.2 µM
IC50 [3]: 0.16 µM
IC50 (HCT-116): 8.5 µM
SMILES: CC(C)NC(c1ccc(Cl)cc1)c1ccc(-c2ncnc3nc[nH]c23)cc1 (stereo unspecified)

IC50 (OVCAR-8 [2]): 12.2 µM
IC50 (HL-60): 10.7 µM
IC50 [3]: 0.37 µM
IC50 (HCT-116): 11.6 µM
SMILES: CC(C)NC(c1ccc(Cl)cc1)c1ccc(-c2cn[nH]c2)cc1 (stereo unspecified)

IC50 (OVCAR-8 [2]): 11.9 µM
IC50 (HL-60): 5.3 µM
IC50 [3]: 1.32 µM
IC50 (HCT-116): 8.3 µM
SMILES: Clc1ccc(C(NCc2ccccc2)c2ccc(-c3cn[nH]c3)cc2)cc1 (stereo unspecified)

IC50 (OVCAR-8 [2]): 10.5 µM
IC50 (HL-60): 11.4 µM
IC50 (HCT-116): 15.7 µM
SMILES: O=S(=O)(NCCNC/C=C/c1ccc(Br)cc1)c1cccc2cnccc12

IC50 (OVCAR-8 [2]): 8.6 µM
IC50 (HL-60): 11 µM
IC50 [3]: 0.64 µM
IC50 (HCT-116): 14.4 µM
SMILES: Clc1ccc(C(NC2CCCCC2)c2ccc(-c3ncnc4[nH]cnc34)cc2)cc1 (stereo unspecified)

inhibition [1]: 10%
SMILES: CC(C)CNC(c1ccc(Cl)cc1)c1ccc(-c2cccnc2)cc1 (stereo unspecified)

IC50 (OVCAR-8 [2]): 30.6 µM
IC50 (HL-60): 11.9 µM
IC50 [3]: 0.47 µM
IC50 (HCT-116): 13.4 µM
SMILES: Clc1ccc(C(NC2CC2)c2ccc(-c3ncnc4[nH]cnc34)cc2)cc1 (stereo unspecified)

IC50 (OVCAR-8 [2]): 16.1 µM
IC50 (HL-60): 3.9 µM
IC50 [3]: 0.17 µM
IC50 (HCT-116): 14.4 µM
SMILES: CC(C)(C)NC(c1ccc(Cl)cc1)c1ccc(-c2ccncc2)cc1 (stereo unspecified)

IC50 (OVCAR-8 [2]): 9.9 µM
IC50 (HL-60): 5.3 µM
IC50 [3]: 0.74 µM
IC50 (HCT-116): 7.7 µM
SMILES: CC(C)CNC(c1ccc(Cl)cc1)c1ccc(-c2ncnc3nc[nH]c23)cc1 (stereo unspecified)

inhibition [4]: inactive
inhibition (Homo sapiens): 12%
IC50 (OVCAR-8 [2]): 8.1 µM
inhibition [5]: 28.3%
inhibition [6]: 7.2%
IC50 (HL-60): 5.3 µM
inhibition [7]: Active
inhibition [8]: 1.8%
IC50 [3]: 0.038 µM
IC50 (HCT-116): 8.9 µM
inhibition [9]: 19.5%
inhibition [10]: Active
inhibition [11]: 0.98%
IC50 [12]: 0.88 µM
SMILES: CC(C)(C)NC(c1ccc(Cl)cc1)c1ccc(-c2cn[nH]c2)cc1 (stereo unspecified)
Activity (OVCAR-8 [13]): 66.8%

IC50 (OVCAR-8 [2]): 8.1 µM
IC50 (HL-60): 5.4 µM
IC50 [3]: 0.9 µM
IC50 (HCT-116): 14.1 µM
SMILES: CC(C)CNC(c1ccc(Cl)cc1)c1ccc(-c2cn[nH]c2)cc1 (stereo unspecified)

IC50 (OVCAR-8 [2]): 15.6 µM
IC50 (HL-60): 3.2 µM
IC50 [3]: 1.26 µM
IC50 (HCT-116): 12.4 µM
SMILES: Clc1ccc(C(NC2CCCCC2)c2ccc(-c3ccncc3)cc2)cc1 (stereo unspecified)

inhibition [1]: 20%
SMILES: Clc1ccc(C(NC2CCCCC2)c2ccc(-c3cccnc3)cc2)cc1 (stereo unspecified)

IC50 (OVCAR-8 [2]): 34.7 µM
IC50 [3]: 0.65 µM
IC50 (HCT-116): 27.6 µM
SMILES: OCCNC(c1ccc(Cl)cc1)c1ccc(-c2cn[nH]c2)cc1 (stereo unspecified)
